We go through ten molecules from PubChem BioAssay.

The source made the active and inactive calls.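 How the source made its calls, unless noted: active means fluorescence slope after compound addition differing from the mean of all tested samples at 99.7% confidence, mostly higher but some lower; inactive means the rest.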

A short description of test [1]: inhibitors of TNFa-induced NFkB p65 translocation, primary screen, imaging, HUVEC, MLSMR starter and 10KST1 sets (AID 438;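 active means inhibition above 20% together with a positive visual image hit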;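 further: compound added about 3h40 before a 20 min TNFalpha stimulation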;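 on inhibition: signal is the nuclear over cytoplasmic p65 intensity ratio per well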). The settings on record: HUVEC TNFa-induced p65 nuclear translocation; cell count: measured here: nuclei count (cytotoxicity indicator), at 2.08 µM; inhibition: at 2 µM, stronger effect = higher value, 0% TNFa-plus-vehicle, 100% no-TNFa wells.
A short description of test [2]: endothelial E-selectin expression blockers – imaging, HUVEC, immunofluorescence, MLSMR starter and 10KST1 sets, primary screen (AID 487;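 active means visually confirmed hit in the image check and inhibition above 20%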;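 on inhibition: signal is fraction of cell area covered by stained E-selectin grains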;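 on nuclei count: 100% = median nuclei count of all wells on the same plate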). The settings on record: HUVEC TNFalpha-induced E-selectin immunofluorescence imaging, at 2 µM; inhibition: stronger effect = higher value; nuclei count: measured here: cell number, toxicity.
Test [3] in a line: Primary imaging screen for DUSP6 inhibitors that restore phospho-Erk in transfected HeLa cells, chemical complementation (AID 609;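 active means compounds giving at least 50% inhibition in the cell-based MKP-3 phosphatase rescue imaging test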;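 on inhibition: phospho-Erk level distribution per well compared with pooled transfected vehicle control wells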). Particulars: HeLa MKP-3 transfected, phospho-Erk imaging KS statistic, at 10 µM, cells stimulated with TPA for 15 min.
In test [4] the target is Dual specificity protein phosphatase 6 (Homo sapiens) (UniProt Q16828). Described as above. Particulars: HeLa MKP-3 transfected, phospho-Erk imaging KS statistic; at 10 µM; stronger effect = higher value; cells stimulated with TPA for 15 min.
Test [5] has as its target Voltage-gated potassium channel subunit beta-2 (Rattus norvegicus) (UniProt P62483). As to the kind of experiment: inhibitors of rat Kvbeta2 reductase activity – biochemical, NADPH fluorescence, primary screen (AID 622;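 active means fluorescence slope higher than the sample average by over 3 SD, cut at about -0.22 in these data, passing the limit was not always enough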;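 further: slope of raw intensity against log time taken from 70 to 1610 s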). The settings on record: recombinant KvBeta, 4-cyanobenzaldehyde reduction, at 10 µM, stronger effect = higher value.
Test [6] shares this target. As to the kind of experiment: enhancers of rat Kvbeta2 NADPH turnover – biochemical, NADPH fluorescence, primary screen (AID 623;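 active means NADPH fluorescence slope more negative than the mean of all samples by about 3 SD, 99.7% confidence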;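 further: fluorescence intensity change per second fitted from 20 to 320 s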). The settings on record: Recombinant KvBeta, NADPH fluorescence decrease slope, 10 min; at 10 µM; stronger effect = lower value.
Test [7] deals with Muscarinic acetylcholine receptor M4 (Homo sapiens) (UniProt P08173). The experiment in a line: M4-linked GIRK flux change, two-sided – cell-based, HEK293 M4/GIRK, thallium flux, BTC-AM, M4 allosteric agonist project, primary screen (AID 625).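 Further: thallium influx through GIRK channels coupled to M4 in HEK293 cells with BTC-AM dye.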 Particulars: at 10 µM, actives lie on both sides. The essentials: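 Material: M4/GIRK1/GIRK2 stable HEK293 cell line. Medium: pH 7.3 thallium assay buffer. Dosing: single compound concentration, 10 µM final. Schedule: 1 h dye loading, 2 min kinetic read. Measured by: kinetic fluorescence with BTC-AM dye. Read-out: post-addition slope, 15–24 s, of baseline-normalized fluorescence. Benchmarks: carbachol and DMSO controls.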

Test [8] is described as follows: inhibitors of larval lipid processing in zebrafish, primary screen, whole organism, PED6 fluorescence, gall bladder and intestine (AID 686;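 active means a full or partial loss of lipid-probe fluorescence in the fish gall bladder, intestine or both, judged by eye; inactive means no fluorescence loss, or compound toxic to the fish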;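 further: larvae 5 to 7 days old with five fish per well; signal comes from phospholipase A2 cleavage of quenched PED6 carried via bile; overnight exposure to compound and PED6 before scoring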). The settings on record: Zebrafish larvae PED6 lipid processing, fluorescence scoring; screened at 20 µM (by protocol). The essentials:
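System: live zebrafish larvae aged 5-7 days, whole organism; measure: graded gall bladder and intestinal fluorescence inhibition per well; incubation: overnight exposure; reagent: ingested quenched lipid PED6 at 100 nM; signal: By-eye fluorescence microscopy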

Test [9] is described as follows: loss of swimming-algae plug formation – whole organism, Chlamydomonas reinhardtii, WT vs cilia-less mutant, absorbance, 96-well, primary screen (AID 463189;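 active means inhibition at or above 50% relative to wild type and mutant plate controls; inactive means inhibition below 50%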;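 further: 0% = wild type cc124 cells in DMSO and 100% = ciliumless bld1 mutant cells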). Particulars: Chlamydomonas reinhardtii gravitaxis, OD600 absorbance, 2 days; at 10 µM; stronger effect = higher value.
[10] abbreviates: measured here: cell density z-score.
Where [11] appears, read: measured here: nuclear c-Myc green intensity z-score.
The mark [12] stands for this setting: measured here: nuclear pErk red intensity z-score, stronger effect = higher value.

Chain of Dual specificity protein phosphatase 6 (Homo sapiens) (Q16828 whole entry, looked up): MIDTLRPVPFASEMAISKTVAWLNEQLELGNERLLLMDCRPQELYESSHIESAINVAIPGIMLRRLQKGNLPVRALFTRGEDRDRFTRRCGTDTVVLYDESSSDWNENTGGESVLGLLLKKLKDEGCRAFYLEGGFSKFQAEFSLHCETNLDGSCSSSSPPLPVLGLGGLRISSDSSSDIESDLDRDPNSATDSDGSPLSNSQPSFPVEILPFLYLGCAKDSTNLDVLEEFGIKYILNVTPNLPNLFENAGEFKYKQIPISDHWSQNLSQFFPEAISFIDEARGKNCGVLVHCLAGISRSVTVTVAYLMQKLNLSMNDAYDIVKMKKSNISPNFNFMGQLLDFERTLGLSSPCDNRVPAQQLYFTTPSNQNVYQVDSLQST
Chain of Muscarinic acetylcholine receptor M4 (Homo sapiens) (P08173 whole entry, looked up): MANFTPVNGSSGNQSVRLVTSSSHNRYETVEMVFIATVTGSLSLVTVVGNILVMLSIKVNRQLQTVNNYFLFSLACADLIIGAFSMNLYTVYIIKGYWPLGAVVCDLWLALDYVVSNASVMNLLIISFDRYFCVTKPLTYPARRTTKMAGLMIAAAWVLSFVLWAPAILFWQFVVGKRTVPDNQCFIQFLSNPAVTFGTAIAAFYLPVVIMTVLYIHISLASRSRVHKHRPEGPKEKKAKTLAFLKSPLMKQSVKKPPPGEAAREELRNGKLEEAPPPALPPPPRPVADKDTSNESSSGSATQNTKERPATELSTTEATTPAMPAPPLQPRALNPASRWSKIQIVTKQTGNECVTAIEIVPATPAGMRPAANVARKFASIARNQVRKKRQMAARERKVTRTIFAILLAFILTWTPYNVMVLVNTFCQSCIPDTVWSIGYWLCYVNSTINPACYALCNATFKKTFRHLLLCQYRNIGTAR
Chain of Voltage-gated potassium channel subunit beta-2 (Rattus norvegicus) (P62483 whole entry, looked up): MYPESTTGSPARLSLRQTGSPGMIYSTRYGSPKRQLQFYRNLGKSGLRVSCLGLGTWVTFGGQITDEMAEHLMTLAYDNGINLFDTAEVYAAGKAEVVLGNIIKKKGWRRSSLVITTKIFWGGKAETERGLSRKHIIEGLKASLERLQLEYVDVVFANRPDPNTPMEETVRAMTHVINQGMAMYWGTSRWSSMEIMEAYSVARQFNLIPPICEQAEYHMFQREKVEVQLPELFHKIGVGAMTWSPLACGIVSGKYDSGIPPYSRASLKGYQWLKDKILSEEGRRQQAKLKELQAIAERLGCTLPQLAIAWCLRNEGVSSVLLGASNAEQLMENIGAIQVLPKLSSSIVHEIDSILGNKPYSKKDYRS

`COc1cccc(-c2nc(N3CCCCC3C)c3ccccc3n2)c1O` (stereo not given): the cell count in test [1] came to 676. For the same molecule, the inhibition in [1] was 1% (inactive); in [2], 32.7% (inactive); in [4], -5.62% (inactive); in test [9] it was 9.9% (inactive). Moreover, the nuclei count in test [2] worked out at 154%. In addition, the z-score in [3] (setting [10]) is -0.111; in test [3] (setting [11]), 1.23; in [3] (setting [12]), 0.615. The fluorescence slope in test [5] is -0.465 (inactive); in test [7], 0.0038 (inactive). The NADPH fluorescence slope in test [6] is -7.5e-05 (inactive). Moreover, the outcome in test [8] was “inactive; toxic”.
Regarding `O=C1C2ON(c3ccccc3)C(c3cccnc3)C2C(=O)N1Cc1ccccc1` (stereo not given), in test [1], the cell count is 620. In addition, the inhibition in test [1] is -11% (inactive); in [2], -48.8% (inactive); in [4], 2.71% (inactive); in [9], -1.68% (inactive). This molecule also yielded a nuclei count in test [2] of 177%. In addition, the z-score is 0.802 in test [3] (setting [10]), 0.656 in test [3] (setting [11]) and -1.11 in [3] (setting [12]). The figures for the fluorescence slope in [5] and in test [7] were -0.512 (inactive) and 0.00545 (inactive), respectively. Also, in [6], the NADPH fluorescence slope was -5.7e-05 (inactive). Further, the outcome in test [8] was inactive.
Turning to `CC(C)C(=O)N1CCN(c2nc(-c3ccccc3)c3c(c2C#N)CC(C)(C)OC3)CC1`, in test [1], the cell count worked out at 607. The inhibition in test [1] is -3.4% (inactive); in test [2] it was -9.6% (inactive); in [4] it was -2.29% (inactive); in test [9], 26.8% (inactive). In [2], the nuclei count was found to be 163%. In addition, the z-score in test [3] (setting [10]) was 0.152; in test [3] (setting [11]), 0.868; in [3] (setting [12]), -0.257. The fluorescence slope was -0.366 (inactive) in test [5] and 0.00797 (inactive) in test [7]. Also, in [6], the NADPH fluorescence slope was -2.4e-05 (inactive). Besides, in test [8], the call was inactive.
With `CCOC(=O)CNS(=O)(=O)c1cc(-c2n[nH]c(=O)c3ccccc23)ccc1C`, the cell count in [1] was 550. Also, the inhibition was -12.6% (inactive) in [1], -67% (inactive) in [2], 20.2% (inactive) in [4] and 2.8% (inactive) in test [9]. Moreover, the nuclei count in test [2] is 151%. Also, the z-score in test [3] (setting [10]) was 2.42; in [3] (setting [11]), 0.186; in test [3] (setting [12]) it was 0.634. Moreover, the fluorescence slope in test [5] is -0.47 (inactive); in [7], 0.00467 (inactive). In addition, the NADPH fluorescence slope in test [6] is -0.000102 (inactive). In addition, the result in [8] was inactive.
For `CCCn1nc(Oc2nc(SC)nc(N(C)C)n2)ccc1=O`, in test [1], the cell count was 340. For the same molecule, the inhibition in test [1] was -6.1% (inactive); in [2], -38% (inactive); in [4], 16.1% (inactive); in test [9], -11.7% (inactive). For the same molecule, in test [2], the nuclei count was determined as 91.9%. The z-score is 1.7 in test [3] (setting [10]), -0.0746 in [3] (setting [11]) and -1.32 in test [3] (setting [12]). Further, the fluorescence slope was -0.491 (inactive) in [5] and 0.00516 (inactive) in test [7]. The NADPH fluorescence slope in test [6] is 3.6e-05 (inactive). In addition, the molecule was classed as inactive in test [8].
For the molecule `CC(NC(=O)CSc1nc2c(cc1C#N)CN(C)CC2)c1ccccc1` (stereo not given), the cell count in test [1] was 739. For the same molecule, the inhibition in [1] is 5.9% (inactive); in [2], -3.5% (inactive); in [4], 6.04% (inactive); in test [9], 11.3% (inactive). The nuclei count in test [2] was 170%. For the same molecule, the figures for the z-score in test [3] (setting [10]), in test [3] (setting [11]) and in test [3] (setting [12]) were 0.748, -0.601 and -0.682, respectively. The results for the fluorescence slope in test [5] and in test [7] were -0.429 (inactive) and 0.00365 (inactive), respectively. Moreover, in test [6], the NADPH fluorescence slope was -3.9e-05 (inactive). Also, the molecule was called inactive in test [8].
Take `COC(=O)c1ccc(C2/C(=C(\O)c3ccc(OC)c(C)c3)C(=O)C(=O)N2c2cc(C)on2)cc1` (stereo not given): the cell count in test [1] was found to be 664. The inhibition in test [1] was -16.1% (inactive); in [2], -48.1% (inactive); in test [4] it was -1.12% (inactive); in test [9], 16.4% (inactive). This molecule also displayed a nuclei count in [2] of 165%. For the same molecule, the z-score was -1.19 in test [3] (setting [10]), 0.297 in test [3] (setting [11]) and 0.0353 in test [3] (setting [12]). Moreover, the fluorescence slope is -0.444 (inactive) in [5] and 0.00525 (inactive) in test [7]. The NADPH fluorescence slope in [6] is -3.1e-05 (inactive). For the same molecule, in test [8], the result was inactive.
As for `Cc1cc(Nc2ccc3ccccc3c2)n2ncnc2n1`, the cell count in test [1] came out at 503. In addition, the inhibition in test [1] is -0.6% (inactive); in test [2], 56.4% (inactive); in test [4], 3.97% (inactive); in [9] it was -3.1% (inactive). For the same molecule, the nuclei count in test [2] stood at 146%. The z-score is -0.633 in test [3] (setting [10]), 0.516 in test [3] (setting [11]) and -1.5 in [3] (setting [12]). In addition, the values for the fluorescence slope in test [5] and in [7] were -0.414 (inactive) and 0.00533 (inactive), respectively. Also, the NADPH fluorescence slope in test [6] is -4.4e-05 (inactive). Further, in [8], the molecule was called inactive.
Consider `O=c1c2c3c(sc2nc2n1CCCS2)CCCC3`, for which the cell count in [1] was 612. For the same molecule, the inhibition in test [1] is -6.1% (inactive); in test [2], -125% (inactive); in test [4], -7.67% (inactive); in test [9], 73.3% (active). This molecule also came in with a nuclei count in test [2] of 162%. In addition, the z-score in test [3] (setting [10]) is -0.979; in [3] (setting [11]), -0.423; in test [3] (setting [12]), 0.7. Also, the fluorescence slope in [5] was -0.477 (inactive); in test [7], 0.00442 (inactive). The NADPH fluorescence slope in test [6] is -9.8e-05 (inactive). Moreover, the result in [8] was inactive.
For the molecule `O=C(/C=N/O)NCCCN1CCOCC1`, in test [1], the cell count turned out to be 682. The inhibition was -11.2% (inactive) in test [1], 3.2% (inactive) in test [2], -15.1% (inactive) in test [4] and 5.9% (inactive) in [9]. Moreover, in [2], the nuclei count was 168%. Moreover, the z-score in test [3] (setting [10]) was -1.5; in test [3] (setting [11]), -0.495; in test [3] (setting [12]) it was 2.77. In addition, the fluorescence slope is -0.477 (inactive) in test [5] and 0.00666 (inactive) in test [7]. For the same molecule, the NADPH fluorescence slope in test [6] was -7.4e-05 (inactive). For the same molecule, the molecule was called inactive in test [8].
